What was measured:
Enterovirus [1] = assay: In vitro inhibitory concentration against human enterovirus EV71-2231 strain; assay type: functional, organism-based, Enterovirus A71
Procedure, shortened: (§1)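 CPE-inhibition (neutralization) assay on RD cells seeded at 3 × 10⁵ cells/mL in DMEM/10% FBS and grown 24-30 h to about 90% confluency. Virus (100 TCID50) was mixed with graded compound concentrations and adsorbed 1 h at 37 °C. Cells were overlaid with DMEM, 5% FBS and 2% DMSO, incubated 64 h at 37 °C, then glutaraldehyde-fixed and crystal violet-stained, with A570 read-out. IC50 is 50% CPE reduction versus virus control. Triplicate, at least twice.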

Enterovirus [2] = assay: In vitro inhibitory concentration against human enterovirus EV71-4643 strain; assay type: functional, organism-based, Enterovirus A71; procedure, shortened: as §1
[3] = Cytotoxicity against human rhabdomyosarcoma cells; assay type: cell-based
Procedure, shortened: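 RD (rhabdomyosarcoma) cells were exposed to test compounds at various concentrations for 96 h at 37 °C. Viable cells were counted by trypan blue staining. CC50 is the concentration that reduces viability to 50% of the untreated control culture. Triplicate, run at least twice.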

Coxsackievirus [4] = assay: Inhibitory concentration against Coxsackievirus A10; assay type: functional, organism-based, Viruses; procedure, shortened: as §1
Enterovirus [5] = assay: Inhibitory concentration against human enterovirus EV68; assay type: functional, organism-based, Viruses
[6] = Inhibitory concentration against Echovirus 9; assay type: functional, Viruses; procedure, shortened: as §1
[7] = Inhibitory concentration against Echovirus 29; assay type: functional, Viruses; procedure, shortened: as §1
Coxsackievirus [8] = assay: Inhibitory concentration against Coxsackievirus A9; assay type: functional, organism-based, Viruses; procedure, shortened: as §1
Coxsackievirus [9] = assay: Inhibitory concentration against Coxsackievirus B1; assay type: functional, organism-based, Viruses; procedure, shortened: as §1
Coxsackievirus [10] = assay: Inhibitory concentration against Coxsackievirus B2; assay type: functional, organism-based, Viruses; procedure, shortened: as §1
Coxsackievirus [11] = assay: Inhibitory concentration against Coxsackievirus B3; assay type: functional, organism-based, Viruses; procedure, shortened: as §1
Coxsackievirus [12] = assay: Inhibitory concentration against Coxsackievirus B4; assay type: functional, organism-based, Viruses; procedure, shortened: as §1
Coxsackievirus [13] = assay: Inhibitory concentration against Coxsackievirus B5; assay type: functional, organism-based, Viruses; procedure, shortened: as §1
Coxsackievirus [14] = assay: Inhibitory concentration against Coxsackievirus B6; assay type: functional, organism-based, Viruses; procedure, shortened: as §1
Coxsackievirus [15] = assay: Inhibitory concentration against Coxsackievirus A16; assay type: functional, organism-based, Viruses; procedure, shortened: as §1
Coxsackievirus [16] = assay: Inhibitory concentration against Coxsackievirus A24; assay type: functional, organism-based, Viruses; procedure, shortened: as §1
rhinovirus A2 = assay: Inhibitory concentration against Human rhinovirus 2; assay type: functional, organism-based, human rhinovirus type 2; settings: Rhinovirus A; procedure, shortened: as §1
[17] = Inhibitory concentration against Human rhinovirus 14; assay type: functional, human rhinovirus type 14; procedure, shortened: as §1
Enterovirus [18] = assay: Inhibitory concentration against human enterovirus EV71 (1743) genotype B; assay type: functional, organism-based, Viruses; procedure, shortened: as §1
Enterovirus [19] = assay: Inhibitory concentration against human enterovirus EV71 (2086) genotype C; assay type: functional, organism-based, Viruses; procedure, shortened: as §1
Enterovirus [20] = assay: Inhibitory concentration against human enterovirus EV71 (2231) genotype C; assay type: functional, organism-based, Viruses; procedure, shortened: as §1
Enterovirus [21] = assay: Inhibitory concentration against human enterovirus EV71 (4643) genotype C; assay type: functional, organism-based, Viruses; procedure, shortened: as §1
Enterovirus [22] = assay: Inhibitory concentration against human enterovirus EV71 (BrCr) genotype A; assay type: functional, organism-based, Viruses; procedure, shortened: as §1
Enterovirus [23] = assay: Ratio of CC50 to that of IC50 against human enterovirus EV71-2231 strain; assay type: functional, Enterovirus A71
Enterovirus [24] = assay: Ratio of CC50 to that of IC50 against human enterovirus EV71-4643 strain; assay type: functional, Enterovirus A71
Enterovirus [25] = assay: Inhibitory concentration against Human Enterovirus 71; assay type: functional, organism-based, Viruses; procedure, shortened: as §1

| IC50 (Enterovirus [1]) | IC50 (Enterovirus [2]) | Compound | CC50 [3] | Selectivity index (Enterovirus [23]) | Selectivity index (Enterovirus [24]) | also measured |
| --- | --- | --- | --- | --- | --- | --- |
| 140 nM | 41 nM | CC(C)(CCOc1ccc(-c2ccc(Cl)cc2)cc1)CCN1CCN(c2ccncc2)C1=O | > 25000 nM | – | – | – |
| > 25000 nM | 2110 nM | CC(C)C(CCOc1ccc(-c2ccc(Cl)cc2)cc1)CCN1CCN(c2ccncc2)C1=O (configuration not stated) | > 25000 nM | – | – | – |
| > 10000 nM | > 10000 nM | O=C1N(CCC(CCOc2ccc(-c3ccc(Cl)cc3)cc2)Cc2ccccc2)CCN1c1ccncc1 (configuration not stated) | > 10000 nM | – | – | – |
| 20 nM | 5 nM | CC(CCCOc1ccc(-c2ccc(Cl)cc2)cc1)CN1CCN(c2ccncc2)C1=O (configuration not stated) | > 25000 nM | – | – | – |
| 600 nM | 53 nM | CC(CCCCN1CCN(c2ccncc2)C1=O)Oc1ccc(-c2ccc(Cl)cc2)cc1 (configuration not stated) | > 12500 nM | – | – | – |
| > 25000 nM | 130 nM | CC(C)(CCCN1CCN(c2ccncc2)C1=O)COc1ccc(-c2ccc(Cl)cc2)cc1 | > 25000 nM | – | – | – |
| > 25000 nM | 960 nM | CCCC(CCOc1ccc(-c2ccc(Cl)cc2)cc1)CCN1CCN(c2ccncc2)C1=O (configuration not stated) | > 25000 nM | – | – | – |
| 38 nM | 9.3 nM | CC(CCOc1ccc(-c2ccc(Cl)cc2)cc1)CCN1CCN(c2ccncc2)C1=O (configuration not stated) | > 25000 nM | >657 | >2688 | IC50 (Coxsackievirus [4]): 1710 nM; IC50 (Enterovirus [5]): 2680 nM; IC50 [6]: 2630 nM; IC50 [7]: 40 nM; IC50 (Coxsackievirus [8]): 33 nM; IC50 (Coxsackievirus [9]): 2890 nM; IC50 (Coxsackievirus [10]): > 12500 nM; IC50 (Coxsackievirus [11]): > 12500 nM; IC50 (Coxsackievirus [12]): 1240 nM; IC50 (Coxsackievirus [13]): 1320 nM; IC50 (Coxsackievirus [14]): > 12500 nM; IC50 (Coxsackievirus [15]): 900 nM; IC50 (Coxsackievirus [16]): 250 nM; IC50 (rhinovirus A2): > 12500 nM; IC50 [17]: 7910 nM; IC50 (Enterovirus [18]): 16 nM; IC50 (Enterovirus [20]): 38 nM; IC50 (Enterovirus [21]): 9.3 nM; IC50 (Enterovirus [22]): 69 nM |
| 76 nM | 38 nM | O=C1N(CCCCCOc2ccc(-c3ccc(Cl)cc3)cc2)CCN1c1ccncc1 | 6250 nM | – | – | IC50 (Coxsackievirus [4]): > 12500 nM; IC50 (Enterovirus [5]): > 12500 nM; IC50 [6]: 1310 nM; IC50 [7]: 390 nM; IC50 (Coxsackievirus [8]): 71 nM; IC50 (Coxsackievirus [9]): > 12500 nM; IC50 (Coxsackievirus [10]): > 12500 nM; IC50 (Coxsackievirus [11]): > 12500 nM; IC50 (Coxsackievirus [13]): 1140 nM; IC50 (Coxsackievirus [14]): > 12500 nM; IC50 (Coxsackievirus [15]): > 12500 nM; IC50 (Coxsackievirus [16]): 1300 nM; IC50 (rhinovirus A2): > 12500 nM; IC50 [17]: > 12500 nM; IC50 (Enterovirus [25]): 38 nM; IC50 (Enterovirus [18]): 92 nM; IC50 (Enterovirus [19]): 43 nM; IC50 (Enterovirus [20]): 76 nM; IC50 (Enterovirus [21]): 38 nM; IC50 (Enterovirus [22]): 130 nM |

The remaining lines, values behind:

| Compound | IC50 (Enterovirus [1]) | IC50 (Enterovirus [2]) | CC50 [3] | Selectivity index (Enterovirus [23]) | Selectivity index (Enterovirus [24]) | also measured |
| --- | --- | --- | --- | --- | --- | --- |
| Cc1cc(COc2ccc(-c3ccc(Cl)cc3)cc2)cc(CN2CCN(c3ccncc3)C2=O)c1 | > 25000 nM | 22900 nM | > 25000 nM | – | – | – |
| CCn1nnc(-c2ccc(OCCC(C)CCN3CCN(c4ccncc4)C3=O)cc2)n1 (configuration not stated) | 14 nM | 0.9 nM | > 12500 nM | >892 | >13888 | IC50 (Coxsackievirus [4]): 240 nM; IC50 (Enterovirus [5]): 2870 nM; IC50 [6]: 280 nM; IC50 [7]: 3230 nM; IC50 (Coxsackievirus [8]): > 25000 nM; IC50 (Coxsackievirus [9]): 35 nM; IC50 (Coxsackievirus [10]): > 25000 nM; IC50 (Coxsackievirus [11]): > 25000 nM; IC50 (Coxsackievirus [12]): 2740 nM; IC50 (Coxsackievirus [13]): 10400 nM; IC50 (Coxsackievirus [14]): > 25000 nM; IC50 (Coxsackievirus [15]): 130 nM; IC50 (Coxsackievirus [16]): 140 nM; IC50 (rhinovirus A2): 1450 nM; IC50 [17]: 850 nM; IC50 (Enterovirus [18]): 18 nM; IC50 (Enterovirus [19]): 3 nM; IC50 (Enterovirus [20]): 14 nM; IC50 (Enterovirus [21]): 0.9 nM; IC50 (Enterovirus [22]): 15 nM |
| CC(CCOc1ccc(-c2noc(C(F)(F)F)n2)cc1)CCN1CCN(c2ccncc2)C1=O (configuration not stated) | 24 nM | 1.4 nM | > 25000 nM | >1041 | >17857 | – |
| O=C1N(Cc2ccccc2COc2ccc(-c3ccc(Cl)cc3)cc2)CCN1c1ccncc1 | > 1250 nM | > 1250 nM | > 1250 nM | – | – | – |
| CCCc1nc(-c2ccc(OCCC(C)CCN3CCN(c4ccncc4)C3=O)cc2)no1 (configuration not stated) | 55 nM | 19 nM | > 12500 nM | >227 | >657 | – |
| CC(CCCCOc1ccc(-c2ccc(Cl)cc2)cc1)N1CCN(c2ccncc2)C1=O (configuration not stated) | 230 nM | 36 nM | 12500 nM | – | – | – |
| CC(CCOc1ccc(-c2nnn(C)n2)cc1)CCN1CCN(c2ccncc2)C1=O (configuration not stated) | 43 nM | 2.8 nM | > 25000 nM | >581 | >8928 | – |
| Cc1nc(-c2ccc(OCCC(C)CCN3CCN(c4ccncc4)C3=O)cc2)no1 (configuration not stated) | 10 nM | 0.9 nM | > 6250 nM | >625 | >6944 | – |
